# Among all 190,000 compounds or so, about 200 (0.11%) were called active. The list comes from a sample in which actives are over-represented; it also holds similar structures and randomly drawn compounds. Values without a mark were called inactive.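 Rule for the calls: active = inhibition above 80%; inactive = the rest.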
# Molecular target: Broad substrate specificity ATP-binding cassette transporter ABCG2 (Homo sapiens) (UniProt Q9UNQ0)
# Assay: ABCG2 efflux pump inhibitors, primary screen, multiplex with ABCB1, IgMXP3 cells, flow cytometry (AID 1325);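 note: 0% = DMSO and 100% = nicardipine control wells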
# Settings: JC-1 efflux, at 6.6 µM, hits give high values
# Method in brief: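 Assay system – ABCG2 IgMXP3 and barcoded ABCB1 CCRF-Adr cell mix · Input – 3 million cells/mL in well · Reagent – JC-1 fluorescent substrate · Compound – single test compound dose, 6.6 µM final · Timing – 10 min exposure at 25 °C with rotation, no wash · Detection – flow cytometry of retained JC-1 fluorescence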
# Broad substrate specificity ATP-binding cassette transporter ABCG2 (Homo sapiens), sequence (Q9UNQ0 whole entry, looked up): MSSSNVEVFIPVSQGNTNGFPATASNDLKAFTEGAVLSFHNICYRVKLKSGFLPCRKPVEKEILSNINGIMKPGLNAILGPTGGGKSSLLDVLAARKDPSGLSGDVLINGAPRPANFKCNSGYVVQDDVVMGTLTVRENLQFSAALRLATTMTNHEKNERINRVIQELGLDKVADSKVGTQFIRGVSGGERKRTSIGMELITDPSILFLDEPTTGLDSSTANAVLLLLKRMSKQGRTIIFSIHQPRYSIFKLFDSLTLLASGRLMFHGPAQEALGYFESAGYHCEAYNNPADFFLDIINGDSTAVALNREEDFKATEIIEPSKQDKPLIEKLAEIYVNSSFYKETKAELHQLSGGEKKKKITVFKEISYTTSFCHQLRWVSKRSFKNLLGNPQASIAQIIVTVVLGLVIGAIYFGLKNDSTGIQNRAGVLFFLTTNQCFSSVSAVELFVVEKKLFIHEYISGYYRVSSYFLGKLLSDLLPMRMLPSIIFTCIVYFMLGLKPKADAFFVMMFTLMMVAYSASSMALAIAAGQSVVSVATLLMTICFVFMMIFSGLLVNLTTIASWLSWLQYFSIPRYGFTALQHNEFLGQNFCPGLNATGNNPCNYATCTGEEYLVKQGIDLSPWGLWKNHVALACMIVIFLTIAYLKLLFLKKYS
row,SMILES,inhibition
1,CN(C)C(=O)Oc1cc(=O)n2c3c(cccc13)CCC2,8.26%
2,Cc1cc(OCc2cc(C(=O)O)oc2C)c2c3c(c(=O)oc2c1)CCCC3,-0.16%
3,Cc1ccc(-c2nc3ccccc3c(=O)n2-c2ccc(Br)cn2)cc1,4.52%
4,COC(=O)COc1cc(C)cc2oc(=O)c3c(c12)CCCC3,85.8% (active)
5,COc1ccc(-c2nn(CCC#N)cc2C(=O)O)cc1,12.1%
